The record followed here is ChEMBL document CHEMBL2062496, “Identification of a sirtuin 3 inhibitor that displays selectivity over sirtuin 1 and 2” (Eur J Med Chem, 2012).

Activity calls are given as the source filed them. No cut-off for these calls is given here.

Data set [1] deals with T1, NAD-dependent protein deacetylase sirtuin-1 (Homo sapiens) (UniProt Q96EB6).
T1 sequence (whole entry): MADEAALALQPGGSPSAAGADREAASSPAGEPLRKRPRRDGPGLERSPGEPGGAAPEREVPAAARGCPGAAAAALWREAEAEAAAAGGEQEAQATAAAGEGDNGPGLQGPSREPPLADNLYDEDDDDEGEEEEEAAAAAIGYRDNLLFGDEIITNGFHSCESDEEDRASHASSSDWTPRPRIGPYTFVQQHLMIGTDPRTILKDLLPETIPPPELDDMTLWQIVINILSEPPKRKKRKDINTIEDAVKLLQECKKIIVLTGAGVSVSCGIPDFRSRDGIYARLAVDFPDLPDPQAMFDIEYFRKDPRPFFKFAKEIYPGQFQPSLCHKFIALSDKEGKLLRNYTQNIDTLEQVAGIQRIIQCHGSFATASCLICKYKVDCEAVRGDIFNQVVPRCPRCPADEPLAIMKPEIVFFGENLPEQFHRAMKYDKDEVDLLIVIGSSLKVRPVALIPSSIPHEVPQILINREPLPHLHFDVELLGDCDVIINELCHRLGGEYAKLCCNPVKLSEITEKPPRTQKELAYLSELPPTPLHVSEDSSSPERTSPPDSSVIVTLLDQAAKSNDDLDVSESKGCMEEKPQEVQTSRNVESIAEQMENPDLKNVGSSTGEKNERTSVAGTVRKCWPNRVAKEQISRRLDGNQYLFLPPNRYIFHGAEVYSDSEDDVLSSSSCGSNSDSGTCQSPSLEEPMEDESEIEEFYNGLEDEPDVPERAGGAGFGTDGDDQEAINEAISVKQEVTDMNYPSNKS
The data set is described as follows: Inhibition of human SIRT1 assessed as enzyme activity using Fluor-de-Lys as substrate at 1 mM by fluorometry. Details: scale not given: the % may be the effect or the level left. Summed up: (§1)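 Commercial Fluor-de-Lys kit, substrate human p53 379–382 peptide (Arg-His-Lys-Lys(Ac)). Human Sirt1 or Sirt2 was incubated with substrate, NAD+ and compound at 1 mM, also tested at 100 µM. Fluorescence scales with Lys382 deacetylation. Activity is expressed relative to control, mean ± S.E.M. of 3–4 replicates.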

Data set [2] deals with T2, NAD-dependent protein deacetylase sirtuin-2 (Homo sapiens) (UniProt Q8IXJ6).
T2 sequence (whole entry): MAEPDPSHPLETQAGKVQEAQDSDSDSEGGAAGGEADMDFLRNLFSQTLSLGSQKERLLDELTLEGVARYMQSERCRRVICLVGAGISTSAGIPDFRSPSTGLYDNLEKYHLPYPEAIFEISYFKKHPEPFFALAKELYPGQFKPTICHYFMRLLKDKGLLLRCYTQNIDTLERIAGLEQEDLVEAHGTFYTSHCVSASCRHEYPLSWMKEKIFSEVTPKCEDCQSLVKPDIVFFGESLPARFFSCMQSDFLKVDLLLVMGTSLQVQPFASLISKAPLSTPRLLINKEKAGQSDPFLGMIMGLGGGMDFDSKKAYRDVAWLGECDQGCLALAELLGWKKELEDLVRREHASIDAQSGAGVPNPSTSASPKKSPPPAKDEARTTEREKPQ
As to the kind of experiment: Inhibition of human SIRT2 assessed as enzyme activity using Fluor-de-Lys as substrate at 100 uM by fluorometry. In short, it runs like this: as §1

For data set [3], the target named is T2, NAD-dependent protein deacetylase sirtuin-2 (Homo sapiens). The data set is described as follows: Inhibition of human SIRT2 assessed as enzyme activity using Fluor-de-Lys as substrate at 1 mM by fluorometry. Details: scale not given: the % may be the effect or the level left. Summed up:
as §1

Data set [4] deals with T1, NAD-dependent protein deacetylase sirtuin-1 (Homo sapiens). As to the kind of experiment: Inhibition of human SIRT1 assessed as enzyme activity using Fluor-de-Lys as substrate at 100 uM by fluorometry. Summed up: as §1
In data set [5] the test system is SK-MEL-28. As to the kind of experiment: Effect on ATP level in human SK-MEL-28 cells maintained in medium containing GF and glucose at 100 uM after 24 hrs by luciferase-based assay. Type of data set: functional, cell-based. Summed up: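 SK-MEL-28 cells in DMEM with 10% FBS, grown 24 h in 96-well plates in regular medium (growth factors, glucose), with or without compound at 100 µM. Antimycin served as positive control. Cellular ATP was released with a somatic cell releasing reagent and read by luciferase/luciferin bioluminescence. Mean ± S.E.M. of 10–14 replicates from 3 separate experiments.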

Data set [6] relates to SK-MEL-28. As to the kind of experiment: Reduction in ATP level in human SK-MEL-28 cells at 100 uM maintained in Locke's solution after 24 hrs by luciferase-based assay in absence of GF and glucose. Type of data set: functional, cell-based. In short, it runs like this: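 SK-MEL-28 cells were grown 24 h in Locke's saline lacking glucose and serum, with or without 100 µM compound; antimycin was the positive control. Cellular ATP was released with a somatic-cell releasing reagent, then luciferase/luciferin assay mix was added and bioluminescence read. Mean ± S.E.M. of 10–14 replicates from 3 separate experiments.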

The nature of data set [7]: Cytotoxicity against human SK-MEL-28 cells assessed as cell survival at 100 uM after 48 hrs. In kind it is cell-based. Conditions: read-out: Survival. In short, it runs like this:
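SK-MEL-28 cells grown in DMEM with 10% foetal bovine serum, 2 mM L-glutamine, penicillin and streptomycin. Cells plated and grown 48 h with or without compound at 100 µM. On the test day, cells washed in Locke's solution (134 mM NaCl, 5 mM KCl, 4 mM NaHCO3, 10 mM HEPES pH 7.6, CaCl2, 1 mM MgCl2, 5 mM sucrose), then incubated 90 min at 37 °C. Survival expressed as percent of control.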

Consider `O=C1NCCc2ccncc21`, for which the values for the Activity in data set [1] and in data set [3] were 125% and 136%, respectively. In addition, the inhibition entry in data set [2] and in data set [4] was “inactive” each time.

In the case of `NC(=O)c1cccnc1`, in data set [3], the Activity was found to be 71%. In addition, in the data set on SK-MEL-28 [5], the result was inactive. For the same molecule, in the data set with SK-MEL-28 [6], the outcome was Active.

As for `O=C1NCCc2ncccc21`, the Activity is 86% in data set [1] and 115% in data set [3]. Moreover, the inhibition entry in data set [2] and in data set [4] was “inactive” throughout.

On to `O=C1NCc2ncccc21`, for which the Activity was determined as 88% in data set [1] and 111% in data set [3]. The inhibition result in data set [2] and in data set [4] was “inactive” throughout.

On to `c1cncc(-c2c[nH]nn2)c1`, for which, in data set [7], the viability at 48 h, 100 µM worked out at 69%.

On to `Cc1ccc(C(=O)Nc2ccc(S(=O)(=O)O)c3cc(S(=O)(=O)O)cc(S(=O)(=O)O)c23)cc1NC(=O)c1cccc(NC(=O)Nc2cccc(C(=O)Nc3cc(C(=O)Nc4ccc(S(=O)(=O)O)c5cc(S(=O)(=O)O)cc(S(=O)(=O)O)c45)ccc3C)c2)c1`, for which the results for the Activity in data set [1] and in data set [3] were 18% and 20%, respectively.

Turning to `NC(=O)/C=C/c1cccnc1`, the figures for the Activity in data set [1] and in data set [3] were 99% and 109%, respectively. In addition, the inhibition entry in data set [2] and in data set [4] was “inactive” in each case.

`NS(=O)(=O)c1cccnc1`: the Activity in data set [1] turned out to be 108%; in data set [3], 115%. In addition, the inhibition result in data set [2] and in data set [4] was “inactive” throughout.

Turning to `Cc1ccncc1C(N)=O`, the Activity in data set [1] was determined as 105%; in data set [3], 110%. Besides, the inhibition result in data set [2] and in data set [4] was “inactive” each time.

Turning to `Cc1ncccc1C(N)=O`, the values for the Activity in data set [1] and in data set [3] were 101% and 107%, respectively. Further, the inhibition result in data set [2] and in data set [4] was “inactive” each time.

As to `c1cncc(-n2ccnn2)c1`, the values for the Activity in data set [1] and in data set [3] were 97% and 100%, respectively. Moreover, the inhibition result in data set [2] and in data set [4] was “inactive” throughout.

Take `O=C1NCc2ccncc21`: the Activity was determined as 117% in data set [1] and 145% in data set [3]. Also, the inhibition result in data set [2] and in data set [4] was “inactive” throughout.
